Results reported in ChEMBL document CHEMBL3817820, “Development of Potent and Selective Inhibitors for Group VIA Calcium-Independent Phospholipase A2 Guided by Molecular Dynamics and Structure-Activity Relationships” (J Med Chem, 2016).

Tests used:
[1] = molecular target: T1, 85/88 kDa calcium-independent phospholipase A2 (Homo sapiens) (UniProt O60733); assay: Inhibition of human group VIA iPLA2 at 0.091 mol fraction using arachidonyl-1-14C PAPC by mixed micelles modified Dole assay
T1 sequence (whole entry): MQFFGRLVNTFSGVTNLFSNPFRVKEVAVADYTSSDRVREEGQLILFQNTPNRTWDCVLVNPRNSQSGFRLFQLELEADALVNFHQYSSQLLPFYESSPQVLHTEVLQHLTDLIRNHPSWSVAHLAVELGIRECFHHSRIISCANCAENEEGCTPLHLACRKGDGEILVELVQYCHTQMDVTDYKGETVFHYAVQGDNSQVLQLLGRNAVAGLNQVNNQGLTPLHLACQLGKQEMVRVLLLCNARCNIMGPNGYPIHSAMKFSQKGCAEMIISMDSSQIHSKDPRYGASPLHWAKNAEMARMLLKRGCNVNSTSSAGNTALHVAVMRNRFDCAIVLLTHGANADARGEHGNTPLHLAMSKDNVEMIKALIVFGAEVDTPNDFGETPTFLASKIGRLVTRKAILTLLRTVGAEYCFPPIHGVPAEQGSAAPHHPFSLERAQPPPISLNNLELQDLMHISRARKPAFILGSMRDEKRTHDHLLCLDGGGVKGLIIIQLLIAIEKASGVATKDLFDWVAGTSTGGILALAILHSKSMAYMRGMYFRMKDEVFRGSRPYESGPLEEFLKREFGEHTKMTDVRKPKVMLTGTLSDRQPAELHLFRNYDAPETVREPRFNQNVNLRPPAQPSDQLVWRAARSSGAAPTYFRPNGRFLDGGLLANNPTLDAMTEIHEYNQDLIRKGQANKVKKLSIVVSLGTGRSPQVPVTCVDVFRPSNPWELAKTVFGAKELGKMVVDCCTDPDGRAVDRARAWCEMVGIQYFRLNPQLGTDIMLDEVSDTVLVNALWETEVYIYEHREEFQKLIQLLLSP
In short: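 Substrate micelles: 400 μM Triton X-100, 98.3 μM PAPC, 1.7 μM arachidonyl-1-14C PAPC. Buffer: 100 mM HEPES pH 7.5, 2 mM ATP, 4 mM DTT. Inhibitor tested at 0.091 mole fraction from a 5 mM DMSO stock; percent inhibition determined.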

[2] = molecular target: T1, 85/88 kDa calcium-independent phospholipase A2 (Homo sapiens); assay: Inhibition of human group VIA iPLA2 using arachidonyl-1-14C PAPC by mixed micelles modified Dole assay
In short: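 Run in the same micelle substrate (Triton X-100/PAPC/14C-PAPC) in 100 mM HEPES pH 7.5, 2 mM ATP and 4 mM DTT, on compounds showing over 95% inhibition in the screen. Percent inhibition plotted against log mole fraction; XI(50) and its error obtained by nonlinear regression.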

[3] = molecular target: T2, Cytosolic phospholipase A2 (Homo sapiens) (UniProt P47712); assay: Inhibition of human group IVA cPLA2 at 0.091 mol fraction using arachidonyl-1-14C PAPC by mixed micelles modified Dole assay
T2 sequence (whole entry): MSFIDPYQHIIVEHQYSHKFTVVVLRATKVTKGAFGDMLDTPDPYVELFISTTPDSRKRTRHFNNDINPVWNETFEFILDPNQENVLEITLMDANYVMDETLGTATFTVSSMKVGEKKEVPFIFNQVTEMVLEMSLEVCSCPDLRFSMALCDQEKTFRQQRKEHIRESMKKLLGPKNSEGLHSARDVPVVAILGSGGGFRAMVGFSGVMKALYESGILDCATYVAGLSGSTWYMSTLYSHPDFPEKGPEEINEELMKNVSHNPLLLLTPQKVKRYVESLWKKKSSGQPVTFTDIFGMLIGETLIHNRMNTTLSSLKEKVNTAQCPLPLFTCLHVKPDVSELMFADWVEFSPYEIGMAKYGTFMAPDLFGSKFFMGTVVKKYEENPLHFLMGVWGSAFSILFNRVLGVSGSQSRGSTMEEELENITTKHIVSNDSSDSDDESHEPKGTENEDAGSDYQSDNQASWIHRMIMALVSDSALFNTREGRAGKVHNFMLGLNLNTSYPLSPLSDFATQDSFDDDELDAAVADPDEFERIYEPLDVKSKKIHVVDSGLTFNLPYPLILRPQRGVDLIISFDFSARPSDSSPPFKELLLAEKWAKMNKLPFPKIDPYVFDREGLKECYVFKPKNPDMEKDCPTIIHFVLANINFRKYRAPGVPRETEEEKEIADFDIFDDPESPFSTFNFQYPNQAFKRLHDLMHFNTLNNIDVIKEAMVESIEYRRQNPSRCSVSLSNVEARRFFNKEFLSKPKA
In short: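 Buffer: 100 mM HEPES pH 7.5 with 90 μM CaCl2, 2 mM DTT and 0.1 mg/ml BSA. Inhibitor screened at 0.091 mole fraction, added from a 5 mM DMSO stock; percent inhibition recorded.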

[4] = molecular target: T3, Phospholipase A2 group V (Homo sapiens) (UniProt P39877); assay: Inhibition of human group V sPLA2 at 0.091 mol fraction using arachidonyl-1-14C PAPC by mixed micelles modified Dole assay
T3 sequence (whole entry): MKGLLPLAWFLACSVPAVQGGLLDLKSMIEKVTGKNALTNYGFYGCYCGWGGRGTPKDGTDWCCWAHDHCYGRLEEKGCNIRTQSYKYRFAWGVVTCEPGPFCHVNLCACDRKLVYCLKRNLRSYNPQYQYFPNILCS

Row | inhibition [1] [%] | XI50 [2] | inhibition [3] [%] | inhibition [4] [%] | SMILES
1 | 96 | 9e-05 | 60 | < 25 | COc1ccc(CCSCC(=O)C(F)(F)F)cc1
2 | 99 | 0.0002 | 88 | 32 | O=C(CSCCc1ccc2ccccc2c1)C(F)(F)F

Continued, compound first:

Row | SMILES | inhibition [1] [%] | XI50 [2] | inhibition [3] [%] | inhibition [4] [%]
3 | COc1ccc(CCSCC(=O)c2noc(C(C)(C)C)n2)cc1 | 98 | 0.0057 | 70 | 38
4 | COc1ccc(CCCCC(=O)c2noc(C(C)(C)C)n2)cc1 | 64 | – | 52 | 35
5 | COc1ccc(CCSCC(=O)C(F)(F)C(F)(F)F)cc1 | 100 | 0.00012 | 61 | 28
6 | O=C(CSCCc1ccccc1)C(F)(F)C(F)(F)F | 99 | 0.00015 | < 25 | < 25
